Test results reported in ChEMBL document CHEMBL2062417, “Biotinylated quercetin as an intrinsic photoaffinity proteomics probe for the identification of quercetin target proteins” (Bioorg Med Chem, 2011).
Activity calls are given as the source filed them. The calls are words filed in the database; no cut-off is given here.

What was measured:
Jurkat = assay: Inhibition of heat shock-induced HSP70 expression in human Jurkat cells at 145 uM treated 2 hrs before beat shock challenge measured after 8 hrs by Western blotting; format: functional, cell-based
Procedure, shortened: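 Jurkat cells (low basal HSP70) got 145 μM compound or DMSO vehicle for 2 h, then a 30 min 43 °C heat shock and 8 h recovery at 37 °C. HSP70 and actin were read by Western blot. Controls were unheated cells and heated cells with no additive.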

Homo sapiens [1] = species: Homo sapiens; assay: Binding affinity to CK2 at 150 uM after 30 mins by silver staining based pull down assay
Procedure, shortened: (§1)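 CK2 (17.5–70 nM) was mixed with 150 μM BioQ in 400 μL 10 mM PBS pH 7.2 with protease inhibitors, with or without 10 mM MgCl2 and 2 μM ATP. Samples were irradiated 30 min on ice (320–400 nm, peak 365 nm) or left unirradiated. Capture was on streptavidin agarose for 1 h, with washes in lysis buffer or 2% SDS Tris buffer, then boiling, SDS-PAGE and silver staining.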

Homo sapiens [2] = species: Homo sapiens; assay: Binding affinity to CK2 at 150 uM followed by UV irradiation for 30 mins with Wood's glass filtered medium pressure mercury arc light by silver staining based pull down assay; procedure, shortened: as §1
[3] = target: T1, Splicing factor 3B subunit 3 (Homo sapiens) (UniProt Q15393); assay: Binding affinity to SF3B3 in human Jurkat cells at 150 uM followed by UV irradiation for 30 mins with Wood's glass filtered medium pressure mercury arc light after cell lysis measured after denaturing wash by SDS-PAGE based pull down assay
T1 sequence (whole entry): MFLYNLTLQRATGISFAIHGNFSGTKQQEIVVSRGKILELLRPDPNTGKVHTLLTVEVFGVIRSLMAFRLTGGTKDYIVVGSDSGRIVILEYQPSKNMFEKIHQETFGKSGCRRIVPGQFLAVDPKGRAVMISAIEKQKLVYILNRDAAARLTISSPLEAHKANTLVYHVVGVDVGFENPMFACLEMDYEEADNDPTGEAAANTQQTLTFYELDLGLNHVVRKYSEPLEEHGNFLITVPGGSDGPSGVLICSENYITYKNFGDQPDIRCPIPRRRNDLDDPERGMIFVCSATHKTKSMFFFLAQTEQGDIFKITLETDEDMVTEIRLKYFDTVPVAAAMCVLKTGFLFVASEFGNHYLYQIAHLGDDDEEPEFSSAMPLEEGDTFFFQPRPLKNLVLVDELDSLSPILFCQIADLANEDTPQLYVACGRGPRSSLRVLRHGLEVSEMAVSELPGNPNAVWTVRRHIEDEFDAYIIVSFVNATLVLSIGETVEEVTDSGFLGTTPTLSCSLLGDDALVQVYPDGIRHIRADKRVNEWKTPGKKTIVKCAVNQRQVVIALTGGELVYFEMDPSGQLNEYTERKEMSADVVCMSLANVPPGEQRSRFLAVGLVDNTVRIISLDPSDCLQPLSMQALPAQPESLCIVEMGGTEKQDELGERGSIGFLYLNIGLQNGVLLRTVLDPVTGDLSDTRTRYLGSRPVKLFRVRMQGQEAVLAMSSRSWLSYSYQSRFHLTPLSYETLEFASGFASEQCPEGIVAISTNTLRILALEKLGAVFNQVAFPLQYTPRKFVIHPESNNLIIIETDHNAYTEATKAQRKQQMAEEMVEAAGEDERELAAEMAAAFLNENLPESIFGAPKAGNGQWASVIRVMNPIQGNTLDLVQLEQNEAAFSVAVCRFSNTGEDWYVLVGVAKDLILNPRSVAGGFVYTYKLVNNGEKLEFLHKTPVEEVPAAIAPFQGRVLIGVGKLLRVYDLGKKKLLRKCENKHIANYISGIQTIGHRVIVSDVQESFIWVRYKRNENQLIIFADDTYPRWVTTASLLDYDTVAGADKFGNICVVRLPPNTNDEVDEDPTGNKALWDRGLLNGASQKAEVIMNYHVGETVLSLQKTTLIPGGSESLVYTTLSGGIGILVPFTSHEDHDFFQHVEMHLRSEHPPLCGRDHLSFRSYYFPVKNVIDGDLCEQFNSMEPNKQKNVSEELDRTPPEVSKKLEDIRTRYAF
Procedure, shortened: (§2)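 Jurkat cells were grown in RPMI with 10% FBS (about 15×10^6 cells) and treated 2 h with 150 μM BioQ in 3% aqueous DMSO. They were heat-shocked at 43 °C for 30 min, recovered 1 h at 37 °C, and UV-irradiated (320–400 nm, peak 365 nm, 30 min, 4 °C) before or after sonication lysis. Streptavidin-agarose capture ran 1 h. Beads were washed ≥3× with lysis buffer or 2% SDS Tris pH 7.4, boiled, run on 12% SDS-PAGE and silver-stained.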

[4] = target: T1, Splicing factor 3B subunit 3 (Homo sapiens); assay: Binding affinity to SF3B3 in human Jurkat cells at 150 uM followed by UV irradiation for 30 mins with Wood's glass filtered medium pressure mercury arc light prior to cell lysis measured after denaturing wash by SDS-PAGE based pull down assay; procedure, shortened: as §2
[5] = target: ATP synthase F(1) complex subunit alpha, mitochondrial (Homo sapiens) (UniProt P25705); assay: Binding affinity to ATP5A1 in human Jurkat cells at 150 uM followed by UV irradiation for 30 mins with Wood's glass filtered medium pressure mercury arc light prior to cell lysis measured after denaturing wash by LC-MS/MS based pull down assay
Procedure, shortened: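 Silver-stained bands from cells irradiated before lysis were excised, destained, reduced with 10 mM DTT, alkylated with 50 mM iodoacetamide and digested with trypsin overnight. Peptides were extracted in 1% TFA/50% acetonitrile. Nano-C18 LC used a 2–50% acetonitrile gradient with 0.1% formic acid over 50 min at 260 nL/min, followed by MS/MS identification.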

ATP synthase F(1) complex subunit alpha, mitochondrial (Homo sapiens), sequence (P25705 whole entry, one chain of several): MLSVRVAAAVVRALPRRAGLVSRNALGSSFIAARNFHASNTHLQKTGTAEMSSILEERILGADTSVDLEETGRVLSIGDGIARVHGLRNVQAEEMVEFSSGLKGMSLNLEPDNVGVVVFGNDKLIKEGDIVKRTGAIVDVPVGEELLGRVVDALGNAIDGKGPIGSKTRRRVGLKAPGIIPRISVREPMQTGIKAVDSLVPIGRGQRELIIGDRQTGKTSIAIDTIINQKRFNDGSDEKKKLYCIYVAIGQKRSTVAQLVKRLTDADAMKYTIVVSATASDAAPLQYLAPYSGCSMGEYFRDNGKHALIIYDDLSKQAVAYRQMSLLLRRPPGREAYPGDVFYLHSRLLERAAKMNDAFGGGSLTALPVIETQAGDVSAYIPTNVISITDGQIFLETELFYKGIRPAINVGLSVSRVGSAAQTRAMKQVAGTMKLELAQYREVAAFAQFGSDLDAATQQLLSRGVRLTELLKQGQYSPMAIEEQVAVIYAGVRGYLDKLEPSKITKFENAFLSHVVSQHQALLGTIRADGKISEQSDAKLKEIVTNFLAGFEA

- Activity (Homo sapiens [1]): inactive
- Activity (Homo sapiens [2]): inactive
- Activity [3]: Active
- Activity [4]: Active
- Activity [5]: Active
Compound: O=C(CCCC[C@@H]1SC[C@@H]2NC(=O)N[C@@H]21)NCCOCCOCCNC(=O)COc1cc(O)c2c(=O)c(O)c(-c3ccc(O)c(O)c3)oc2c1
- inhibition (Jurkat): Active
